The record followed here is PubChem BioAssay.

SMILES strings stand for the structures. Values without a mark were called inactive. Results filed as inconclusive are left out. Active and inactive are the calls of the source.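 How the source made its calls, unless noted: active means viability increase at or above a cutoff of the median across tested compounds plus 3 SD (cut at about 8.5% in these data, passing the limit was not always enough); inconclusive means some gains above the cutoff, reason not given; inactive means the rest.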

The nature of test [1]: S. cerevisiae growth inhibition in permissive medium (OD615), pilot counter-assay for S. cerevisiae lifespan shortening project, permissive growth control (AID 705;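 active means growth inhibition above 25% in both replicates, a cutoff set 3 SD above the mean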). The following applies: OD615, 24 h, at 10 µM, hits give high values. The essentials: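 System: Engineered DeaD yeast | Buffer or medium: SC raffinose/galactose permissive medium | Doses: 10 µM single dose, 0.25% DMSO | Times: 24 h exposure, 30 °C | Measured by: OD615 turbidity read | Read-out: Yeast growth inhibition indicated by reduced 24 h OD615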

The nature of test [2]: S. cerevisiae growth inhibition in restrictive medium, OD615, pilot screen, restrictive growth control, yeast lifespan reduction project (AID 706;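 active means growth inhibition above a set limit, 3 SD over mean compound inhibition, in both replicates, cut at about 43% in these data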;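 further: modified DeaD lifespan yeast strain shifted to restrictive glucose medium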). The following applies: OD615, 48 h, at 10 µM, hits give high values. Put shortly: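 Assay system: engineered S. cerevisiae DeaD strain; Buffer or medium: CSMM-D glucose medium; Dosing: 10 µM compound, 0.25% DMSO; Times: cell pre-growth 4 h, compound exposure 48 h, 30 °C; Detection: absorbance (optical density) measured at 615 nm.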

Test [3] in a line: doxorubicin toxicity protection in MRP-1 cells – H69AR cells, CellTiter-Glo, duplicate, MRP-1 activator project, pilot screen (AID 807).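 Further: compound pretreatment 18-22 h then 72 h combined with doxorubicin; 0% = doxorubicin alone and 100% = vehicle without doxorubicin.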 Conditions: H69AR viability with doxorubicin, CellTiter-Glo luminescence; at 10 µM; hits give high values. A general note: In ATP-based viability assays light output follows the ATP content of the culture.
Test [4] can be described thus: viability of HCT116 without oncogenic beta-catenin – human colon tumor cells, pilot screen (AID 823;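 active means cell viability at or below a set limit in both duplicate runs, the limit being the all-compound median minus 4 SD, cut at about 23% in these data, passing the limit was not always enough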;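 further: 0% = wells killed by 20 µM Hyamine and 100% = untreated DMSO cell wells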). Conditions: HCT116 beta-catenin knockout viability, CellTiter-Glo, 60 h; at 10 µM; hits give low values.
Test [5] is described as follows: viability of PTEN-null HCT116 cells – cell-based, HCT116 clonal line, CellTiter-Glo, pilot screen (AID 824;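 active means viability at or below 27.92% in each of two runs, the all-compound median minus 4 SD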;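 further: 0% = 20 µM Hyamine control and 100% = vehicle cell control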). The following applies: HCT116 PTEN-deleted viability, 60 h, at 10 µM, hits give low values.
The nature of test [6]: RAM pathway blockade in budding yeast – dse1pr::URA3 reporter, 5-FOA selection, pilot screen (AID 869;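 active means inhibition over a set limit, the all-compound mean plus 3 SD, in both replicate runs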;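 further: 0% = DMSO wells with no growth and 100% = 10 µM 1-NA-PP1 with full growth; RAM network block rescues cells from 5-FOA so hits raise OD615 growth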). The following applies: S. cerevisiae dse1pr::URA3 5-FOA growth, OD615, 2 d; at 10 µM; hits give high values; strain carries analog-sensitive mutant Cbk1 kinase.
Test [7] is described as follows: RAM signaling pathway blockade in yeast – S. cerevisiae, Pdr1DBD-CYC8 efflux-inhibited sensitized strain, primary screen (AID 1298;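 active means RAM network inhibition above 8.4% in each of two replicates, 3 SD over the compound average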;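 further: 0% = DMSO untreated cells without growth and 100% = 10 µM 1-NA-PP1 full growth; higher means more yeast growth rescued from 5-FOA killing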). The following applies: S. cerevisiae cbk1-as DSE1-URA3 strain, 5-FOA growth OD615, 2 d; at 50 µM; hits give high values.

One may read the viability as a read-out of living cells in per cent, often relative to untreated cells. For orientation: inhibition means the drop in the measured response relative to a control, in per cent.

Regarding `CC(=O)Nc1cc(-c2nn3c(C)nnc3s2)ccc1C`, the growth inhibition in test [1] was 3.93%; in test [2] it was 1.4%. Moreover, the viability increase in test [3] is -0.1%. Moreover, the viability in test [4] was 98.7%; in test [5], 90.3%. The inhibition in test [6] is 3.41%. Moreover, the RAM network inhibition in test [7] is 3.72%.
Regarding `CC1=CCC2C(=O)N(c3ccc(C)c(Br)c3)C(=O)C2C1` (stereo unspecified), the growth inhibition was 5.96% in test [1] and -0.835% in test [2]. Besides, in test [3], the viability increase was 0.55%. In addition, the viability in test [4] is 99.5%; in test [5] it was 95.4%. Besides, the inhibition in test [6] is 0.08%. Also, the RAM network inhibition in test [7] was 0%.
Turning to `Clc1ccccc1C1CC(c2ccccc2)Nc2ncnn21` (stereo unspecified), the growth inhibition was -10.9% in test [1] and -11.2% in test [2]. Further, the viability increase in test [3] was -1.24%. Besides, the viability in test [4] is 83.9%; in test [5], 81.2%. The inhibition in test [6] is 2.05%. In addition, the RAM network inhibition in test [7] was -0.69%.
As for `COc1cc(CNC(=O)OCC(C)C)cc(OC)c1OC`, the growth inhibition was -11.4% in test [1] and -20.8% in test [2]. In test [3], the viability increase is -0.03%. The results for the viability in test [4] and in test [5] were 99.7% and 99%, respectively. The inhibition in test [6] was 0.19%. Besides, in test [7], the RAM network inhibition was -0.93%.
Consider `COc1cccc(C(=O)Nc2nnc(-c3cccs3)o2)c1`, for which the growth inhibition was -16.4% in test [1] and -17% in test [2]. In addition, in test [3], the viability increase is -4.26%. Further, the viability in test [4] was 44.8%; in test [5], 56.3%. Besides, the inhibition in test [6] is 0.07%. In test [7], the RAM network inhibition was 0.16%.
As to `COc1ccc(OC)c2c1sc(=NC(=O)C(C)C)n2C`, the results for the growth inhibition in test [1] and in test [2] were -3.95% and 17.4%, respectively. In addition, the viability increase in test [3] is -3.34%. Further, the viability in test [4] is 79.2%; in test [5] it was 74.1%. Besides, the inhibition in test [6] is 0.575%. Further, in test [7], the RAM network inhibition is 3%.
Consider `CCOC(=O)C1=C(C)Nc2nc(C)nn2C1c1ccc(OCC)c(OC)c1` (stereo unspecified), for which the growth inhibition is -8.05% in test [1] and -3.29% in test [2]. Also, the viability increase in test [3] is -4.07%. Further, the viability in test [4] is 101%; in test [5], 99%. Further, in test [6], the inhibition was 1.44%. The RAM network inhibition in test [7] is 0.63%.
As for `COc1ccc(C(=O)/C=C/N2CCCCC2)cc1OC`, the growth inhibition in test [1] is 53.1% (active); in test [2], 74.3% (active). For the same molecule, the viability increase in test [3] was -4.55%. In addition, the viability in test [4] is 77.8%; in test [5] it was 86.6%. The inhibition in test [6] was 0.145%. For the same molecule, the RAM network inhibition in test [7] was -1.38%.
Take `Cn1c(NC(=O)Cc2ccc(F)cc2)cc(=O)n(C)c1=O`: the growth inhibition was -5.41% in test [1] and -2.77% in test [2]. Also, in test [3], the viability increase is 3.42%. The viability was 109% in test [4] and 95.4% in test [5]. In addition, in test [6], the inhibition was 1.83%. Besides, the RAM network inhibition in test [7] was 0.62%.
For the molecule `Cc1ccc(N2C(=O)c3oc4ccccc4c(=O)c3C2c2cccnc2)nc1` (stereo unspecified), the growth inhibition is -12.7% in test [1] and -4.26% in test [2]. Besides, the viability increase in test [3] is 0.88%. Further, the viability is 99.3% in test [4] and 102% in test [5]. For the same molecule, the inhibition in test [6] was 1.04%. In addition, in test [7], the RAM network inhibition is 5.38%.
With `O=C(c1ccco1)N1CCN(S(=O)(=O)c2cccc3nsnc23)CC1`, the figures for the growth inhibition in test [1] and in test [2] were -10.9% and -21.4%, respectively. The viability increase in test [3] was -0.16%. Further, the viability is 99% in test [4] and 99.7% in test [5]. The inhibition in test [6] is 0.6%. Further, the RAM network inhibition in test [7] is 5.06%.
As to `O=C(c1c(F)cccc1F)N1CCN(c2cccc(C(F)(F)F)c2)CC1`, the growth inhibition was -7.33% in test [1] and -6.87% in test [2]. The viability increase in test [3] is 2.86%. Also, the viability in test [4] was 83.8%; in test [5], 82.1%. Besides, the inhibition in test [6] was 0.955%. Also, in test [7], the RAM network inhibition is 4.98%.
On to `Cc1c(NC(=O)Oc2ccccc2)sc(=S)n1C`, for which the growth inhibition in test [1] is 14.5%; in test [2] it was 34.4%. In test [3], the viability increase was -3.22%. For the same molecule, the viability was 102% in test [4] and 98.2% in test [5]. Further, the inhibition in test [6] was 1.32%. Also, the RAM network inhibition in test [7] is 0.99%.
Turning to `CCC(Sc1nc(C)cc(=O)[nH]1)C(=O)Nc1ccc(Cl)cn1` (stereo unspecified), the growth inhibition was -2.36% in test [1] and 26.5% in test [2]. The viability increase in test [3] is -3.4%. The figures for the viability in test [4] and in test [5] were 98.9% and 96.7%, respectively. In addition, the inhibition in test [6] is 1.84%. In addition, the RAM network inhibition in test [7] was 3.08%.
In the case of `CCOc1ccc(N(CC(=O)NC(C)(C)C)S(=O)(=O)c2c(C)noc2C)cc1`, the growth inhibition in test [1] was -19.9%; in test [2], -9.45%. Moreover, in test [3], the viability increase is -4.94%. Moreover, the viability was 81.5% in test [4] and 81.8% in test [5]. Also, the inhibition in test [6] was 0.36%. In addition, the RAM network inhibition in test [7] is -1%.
As to `CCC(C)N1C(=O)CCC1C(=O)NCc1ccc2c(c1)OCO2` (stereo unspecified), the results for the growth inhibition in test [1] and in test [2] were -0.51% and -0.82%, respectively. Moreover, the viability increase in test [3] is -3.05%. Also, the viability is 102% in test [4] and 97.2% in test [5]. For the same molecule, in test [6], the inhibition is 2.33%. For the same molecule, the RAM network inhibition in test [7] was 4.46%.
`O=C(Cn1cc2c(n1)CCCCC2)NCc1cccs1`: the growth inhibition in test [1] is 0.86%; in test [2], 0.58%. Moreover, in test [3], the viability increase was -1.84%. For the same molecule, the viability in test [4] was 100%; in test [5], 87.7%. The inhibition in test [6] was 0.935%. Also, the RAM network inhibition in test [7] was 1.69%.
With `COc1ccccc1Nc1nc2ccccc2n1C`, the growth inhibition was -11.6% in test [1] and -24.9% in test [2]. For the same molecule, the viability increase in test [3] was 0.31%. Besides, the viability is 94.7% in test [4] and 94.6% in test [5]. Moreover, the inhibition in test [6] was 1.44%. Also, the RAM network inhibition in test [7] is 4.17%.
